These results are taken from ChEMBL document CHEMBL3808351, “Synthesis, biological evaluation, and physicochemical property assessment of 4-substituted 2-phenylaminoquinazolines as Mer tyrosine kinase inhibitors” (Bioorg Med Chem, 2016).

The nature of data set [1]: Antiproliferative activity against human DU145 cells after 48 hrs by SRB method. It counts as functional. The following applies: DU-145, 48 h.
The test system of another data set is A549. Description: Antiproliferative activity against human A549 cells after 48 hrs by SRB method. It is filed as functional. The following applies: A549, 48 h.
For data set [2], the target named is T1, Tyrosine-protein kinase Mer (Homo sapiens, UniProt Q12866).
T1 sequence (Q12866 whole entry): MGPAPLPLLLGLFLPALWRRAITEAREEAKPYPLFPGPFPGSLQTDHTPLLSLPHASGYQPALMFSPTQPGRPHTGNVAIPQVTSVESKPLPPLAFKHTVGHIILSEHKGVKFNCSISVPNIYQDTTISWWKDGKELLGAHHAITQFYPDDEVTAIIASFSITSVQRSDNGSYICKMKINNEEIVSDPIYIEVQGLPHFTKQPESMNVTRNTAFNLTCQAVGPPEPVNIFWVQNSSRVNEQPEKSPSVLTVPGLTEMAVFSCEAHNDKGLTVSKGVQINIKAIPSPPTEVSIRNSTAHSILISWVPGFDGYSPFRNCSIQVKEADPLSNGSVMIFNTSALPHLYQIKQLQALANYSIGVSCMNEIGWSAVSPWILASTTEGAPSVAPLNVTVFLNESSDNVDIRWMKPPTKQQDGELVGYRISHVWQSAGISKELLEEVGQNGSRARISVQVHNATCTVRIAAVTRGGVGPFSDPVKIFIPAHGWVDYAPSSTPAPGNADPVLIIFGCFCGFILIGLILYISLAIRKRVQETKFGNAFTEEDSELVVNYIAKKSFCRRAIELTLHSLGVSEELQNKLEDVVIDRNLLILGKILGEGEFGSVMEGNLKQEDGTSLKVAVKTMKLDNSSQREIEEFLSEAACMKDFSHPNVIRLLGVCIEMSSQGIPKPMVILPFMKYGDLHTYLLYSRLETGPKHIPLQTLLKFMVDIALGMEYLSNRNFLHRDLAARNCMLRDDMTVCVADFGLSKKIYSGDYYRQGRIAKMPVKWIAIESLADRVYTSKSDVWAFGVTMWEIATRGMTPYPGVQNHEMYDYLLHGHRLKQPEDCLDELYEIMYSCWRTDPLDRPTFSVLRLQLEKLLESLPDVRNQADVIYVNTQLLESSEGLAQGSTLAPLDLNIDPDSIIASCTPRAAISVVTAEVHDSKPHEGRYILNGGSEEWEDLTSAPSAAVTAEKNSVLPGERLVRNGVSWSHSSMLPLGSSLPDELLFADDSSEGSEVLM
As to the kind of experiment: Inhibition of MERTK (unknown origin) using EFPIYDFLPAKKK-CONH2 as substrate and ATP after 180 mins by microfluidic capillary electrophoresis method.

Data set [3] in a line: n-octanol-water partition co-efficient, log P of the compound after 24 hrs by HPLC analysis. It counts as physicochemical.
Data set [4] can be described thus: Solubility of the compound in phosphate buffer at pH 7.4 by HPLC-UV method. It is filed as physicochemical. A digest of the protocol:
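Compound stock was 10 mg/mL in DMSO. It was diluted into pH 7.4 phosphate buffer to a final 1% DMSO and stirred 4 h at room temperature, then spun at 10,000 rpm for 5 min. The saturated supernatant was read by HPLC-UV at 254 nm on a C18 column with a MeOH/water gradient. Concentration was taken from an acetonitrile standard curve spanning 0.20–50 µg/mL. Samples were run in triplicate.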

The subject of another data set is KB. As to the kind of experiment: Antiproliferative activity against human KB cells after 48 hrs by SRB method. It is filed as functional.
A short description of data set [5]: Antiproliferative activity against human KBVIN cells after 48 hrs by SRB method. It counts as functional.

In brackets after ≈: the same amount, converted by molar mass. Where only a bound is given, the exact number is not on record here.

Take `Nc1ccc(Nc2nc(NCCCO)c3ccccc3n2)cc1`: the GI50 in data set [1] is 20.8 µM; with A549 it was 17.1 µM. The compound also showed an IC50 in data set [2] of more than 30 µM.
`COc1ccc(Nc2nc(NCCCO)c3ccccc3n2)cc1`: the logP in data set [3] came out at 2.54. Also, in data set [4], the solubility amounted to 95.6 µg/mL (≈ 295 µM).
Regarding `COc1ccc(N(C)c2nc(NC3CCCC3)c3ccccc3n2)cc1`, the logP in data set [3] is listed as more than 5. This compound gave a solubility in data set [4] of 1.11 µg/mL (≈ 3.19 µM).
With `COc1ccc(N(C)c2nc(NCC3CCOCC3)c3ccccc3n2)cc1`, in data set [2], the IC50 was more than 30 µM.
Compound `N#Cc1ccc(Nc2nc(NCCCO)c3ccccc3n2)cc1` displayed a logP in data set [3] of 2.84. For the same compound, in data set [4], the concentration in solution (solubility) came to 7.52 µg/mL (≈ 23.5 µM).
For the compound `COc1ccc(N(C)c2nc(N3CCOCC3)c3ccccc3n2)cc1`, in data set [2], the half-inhibitory concentration (IC50) was more than 30 µM.
In data set [3], `Oc1ccc(Nc2nc(NC3CCCC3)c3ccccc3n2)cc1` returned a logP of 3.95. Besides, the concentration in solution in data set [4] (solubility) was 3.1 µg/mL (≈ 9.68 µM).
With `N#Cc1ccc(Nc2nc(NC3CCCC3)c3ccccc3n2)cc1`, the 50% growth inhibitory concentration (GI50) (in data set [1]; with A549) was more than 31.3 µM throughout. In data set [2], this compound returned a half-inhibitory concentration (IC50) of more than 30 µM.
Regarding `CNc1nc(Nc2ccc(OC)cc2)nc2ccccc12`, the lipophilicity (logP) in data set [3] is recorded as 3.21. Also, the solubility in data set [4] came out at 6.61 µg/mL (≈ 23.6 µM).
Compound `Nc1ccc(Nc2nc(N3CCOCC3)c3ccccc3n2)cc1` had a half-maximal inhibitory concentration (IC50) in data set [2] of more than 30 µM.
In data set [3], `CCCNc1nc(Nc2ccc(OC)cc2)nc2ccccc12` came in with a logP of more than 5. The compound also had a solubility in data set [4] of 4.36 µg/mL (≈ 14.1 µM).
Regarding `OCCCNc1nc(Nc2ccc(F)cc2)nc2ccccc12`, the figures for the concentration for 50% growth inhibition (GI50) (in data set [1]; with A549) were 20.6 µM and 19.3 µM, respectively. The IC50 in data set [2] is more than 30 µM.
As for `COc1ccc(Nc2nc(NC3CCCC3)c3ccccc3n2)cc1`, the logP in data set [3] is recorded as more than 5. In data set [4], this compound had a solubility of 10.4 µg/mL (≈ 31.1 µM).
In the case of `Fc1ccc(Nc2nc(N3CCOCC3)c3ccccc3n2)cc1`, the IC50 in data set [2] is more than 30 µM.
In data set [3], `Fc1ccc(Nc2nc(NC3CCCC3)c3ccccc3n2)cc1` returned a log partition coefficient (logP) of more than 5. The same compound returned a solubility in data set [4] of 1.54 µg/mL (≈ 4.78 µM).
The like results for `CCCNc1nc(N(C)c2ccc(OC)cc2)nc2ccccc12` were, in that order, more than 5 and 3.43 µg/mL (≈ 10.6 µM).
On to `CC(=O)O[C@H]1C(=O)[C@@]2(C)[C@H]([C@H](OC(=O)c3ccccc3)[C@]3(O)C[C@H](OC(=O)[C@H](O)[C@@H](NC(=O)c4ccccc4)c4ccccc4)C(C)=C1C3(C)C)[C@]1(OC(C)=O)CO[C@@H]1C[C@@H]2O` [PACLITAXEL], for which the values for the GI50 (in the data set on KB; with A549; in data set [5]) were 0.0026 µM, 0.0049 µM and 0.948 µM, respectively.
